Data published in ChEMBL document CHEMBL1154778, “Synthesis and biological evaluation of C-5 methyl substituted 4-arylthio and 4-aryloxy-3-Iodopyridin-2(1H)-one type anti-HIV agents” (J Med Chem, 2009).

Tests used:
[1] = system: Human immunodeficiency virus 1; assay: Antiviral activity against HIV1 HXB2 harboring Y188L mutant reverse transcriptase infected in human MT4 cells after 5 days by MTT assay; format: functional, organism-based; conditions: Human immunodeficiency virus 1, HXB2, MT4, 120 h
Outline: (§1)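 Mutant viruses were made by recombining the mutant PR-RT sequence into a PR-RT-deleted HIV-1 HXB2 proviral clone. MT4 cells were grown in RPMI 1640 with 10% FCS and antibiotics. Virus at 200 CCID50/well and 30000 cells/well were incubated with varied compound concentrations for 5 days at 37 °C, 5% CO2. MTT viability gave IC50, the concentration giving 50% infection versus the drug-free control.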

[2] = system: Human immunodeficiency virus 1; assay: Antiviral activity against HIV1 HXB2 harboring 138K mutant reverse transcriptase infected in human MT4 cells after 5 days by MTT assay; format: functional, organism-based; conditions: Human immunodeficiency virus 1, HXB2, MT4, 120 h; outline: as §1
[3] = system: Human immunodeficiency virus 1; assay: Antiviral activity against HIV1 HXB2 harboring 227L and 106A mutant reverse transcriptase infected in human MT4 cells after 5 days by MTT assay; format: functional, organism-based; conditions: Human immunodeficiency virus 1, HXB2, MT4, 120 h; outline: as §1
[4] = system: Human immunodeficiency virus 1; assay: Antiviral activity against HIV1 HXB2 harboring Y181C mutant reverse transcriptase infected in human MT4 cells after 5 days by MTT assay; format: functional, organism-based; conditions: Human immunodeficiency virus 1, HXB2, MT4, 120 h; outline: as §1
[5] = system: Human immunodeficiency virus 1; assay: Antiviral activity against HIV1 HXB2 harboring 101E mutant reverse transcriptase infected in human MT4 cells after 5 days by MTT assay; format: functional, organism-based; conditions: Human immunodeficiency virus 1, HXB2, MT4, 120 h; outline: as §1
[6] = system: Human immunodeficiency virus 1; assay: Antiviral activity against HIV1 HXB2 harboring 190S mutant reverse transcriptase infected in human MT4 cells after 5 days by MTT assay; format: functional, organism-based; conditions: Human immunodeficiency virus 1, HXB2, MT4, 120 h; outline: as §1
[7] = system: Human immunodeficiency virus 1; assay: Antiviral activity against HIV1 HXB2 harboring K103N and Y181C mutant reverse transcriptase infected in human MT4 cells after 5 days by MTT assay; format: functional, organism-based; conditions: Human immunodeficiency virus 1, HXB2, MT4, 120 h; outline: as §1
[8] = system: Human immunodeficiency virus 1; assay: Antiviral activity against HIV1 HXB2 harboring 179E mutant reverse transcriptase infected in human MT4 cells after 5 days by MTT assay; format: functional, organism-based; conditions: Human immunodeficiency virus 1, HXB2, MT4, 120 h; outline: as §1
[9] = Selectivity index, ratio of CC50 for human MT4 cells to IC50 for HIV-1 LAI harboring wild type reverse transcriptase infected in human MT4 cells; format: functional
Outline: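 Cytotoxicity was measured in mock-infected MT4 cultures (30000 cells/well) given the same compound concentration range, run in parallel with the infected cultures for 5 days at 37 °C, 5% CO2, with MTT viability. CC50 was the concentration reducing viability by 50% versus the drug-free control. SI was CC50 divided by IC50 against HIV-1 LAI.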

[10] = system: Human immunodeficiency virus 1; assay: Antiviral activity against HIV1 HXB2 harboring 106A mutant reverse transcriptase infected in human MT4 cells after 5 days by MTT assay; format: functional, organism-based; conditions: Human immunodeficiency virus 1, HXB2, MT4, 120 h; outline: as §1
[11] = system: Human immunodeficiency virus 1; assay: Antiviral activity against HIV1 HXB2 harboring 101E and K103N mutant reverse transcriptase infected in human MT4 cells after 5 days by MTT assay; format: functional, organism-based; conditions: Human immunodeficiency virus 1, HXB2, MT4, 120 h; outline: as §1
[12] = system: Human immunodeficiency virus 1; assay: Antiviral activity against HIV1 HXB2 harboring 100I and K103N mutant reverse transcriptase infected in human MT4 cells after 5 days by MTT assay; format: functional, organism-based; conditions: Human immunodeficiency virus 1, HXB2, MT4, 120 h; outline: as §1
[13] = system: Human immunodeficiency virus 1; assay: Antiviral activity against HIV1 HXB2 harboring 190A mutant reverse transcriptase infected in human MT4 cells after 5 days by MTT assay; format: functional, organism-based; conditions: Human immunodeficiency virus 1, HXB2, MT4, 120 h; outline: as §1
[14] = system: Human immunodeficiency virus 1; assay: Antiviral activity against HIV1 HXB2 harboring K103N mutant reverse transcriptase infected in human MT4 cells after 5 days by MTT assay; format: functional, organism-based; conditions: Human immunodeficiency virus 1, HXB2, MT4, 120 h; outline: as §1
[15] = system: Human immunodeficiency virus 1; assay: Antiviral activity against HIV1 HXB2 harboring 100I mutant reverse transcriptase infected in human MT4 cells after 5 days by MTT assay; format: functional, organism-based; conditions: Human immunodeficiency virus 1, HXB2, MT4, 120 h; outline: as §1
[16] = system: Human immunodeficiency virus 1; assay: Antiviral activity against HIV-1 LAI harboring wild type reverse transcriptase infected in human MT4 cells after 5 days by MTT assay; format: functional, organism-based; conditions: Human immunodeficiency virus 1, LAI, MT4, 120 h
Outline: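 MT4 cells were kept in RPMI 1640 with 10% fetal calf serum and antibiotics at 37 °C, 5% CO2. A range of compound concentrations was incubated with HIV-1 LAI at 200 CCID50/well and 30000 MT4 cells/well for 5 days at 37 °C. Cell viability was read by MTT, and IC50 was the concentration giving 50% infection versus the drug-free control.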

[17] = system: Human immunodeficiency virus 1; assay: Antiviral activity against HIV1 HXB2 harboring 227C mutant reverse transcriptase infected in human MT4 cells after 5 days by MTT assay; format: functional, organism-based; conditions: Human immunodeficiency virus 1, HXB2, MT4, 120 h; outline: as §1
[18] = system: Human immunodeficiency virus 1; assay: Ratio of compound IC50 to efavirenz IC50 for HIV1 HXB2 harboring Y181C mutant reverse transcriptase infected in human MT4 cells; format: functional
[19] = system: Human immunodeficiency virus 1; assay: Ratio of efavirenz IC50 to compound IC50 for HIV1 HXB2 harboring K103N mutant reverse transcriptase infected in human MT4 cells; format: functional
[20] = system: Human immunodeficiency virus 1; assay: Ratio of efavirenz IC50 to compound IC50 for HIV1 HXB2 harboring Y188L mutant reverse transcriptase infected in human MT4 cells; format: functional
[21] = system: Human immunodeficiency virus 1; assay: Ratio of efavirenz IC50 to compound IC50 for HIV1 HXB2 harboring 100I and K103N mutant reverse transcriptase infected in human MT4 cells; format: functional

Compound | IC50 [1] | IC50 [2] | IC50 [3] | IC50 [4] | IC50 [5] | IC50 [6] | IC50 [7] | IC50 [8] | Ratio CC50/IC50 [9] | IC50 [10] | IC50 [11] | IC50 [12] | IC50 [13] | IC50 [14] | IC50 [15] | IC50 [16] | IC50 [17] | also measured
CCSCc1c(C)[nH]c(=O)c(I)c1Oc1cc(C)cc(C)c1 | 31.6 nM | 25.1 nM | 125 nM | 6.3 nM | 19.9 nM | 10 nM | 19.9 nM | 10 nM | >79433 | 7.94 nM | 19.9 nM | 15.8 nM | 19.9 nM | 6.3 nM | 7.94 nM | 1.25 nM | 199 nM | –
Cc1cc(C)cc(Oc2c(CSCc3csc(C)n3)c(C)[nH]c(=O)c2I)c1 | 7.9 nM | – | – | 6.3 nM | – | – | – | – | >100000 | – | – | 158 nM | – | 1 nM | 3.16 nM | 1 nM | 39.8 nM | EC50 [3]: 158 nM
Cc1cc(C)cc(Oc2c(Cn3ccnc3)c(C)[nH]c(=O)c2I)c1 | 31.6 nM | 11.2 nM | – | 10 nM | 9.2 nM | 2.2 nM | 71.2 nM | 5.1 nM | >50118 | 3.7 nM | 28.6 nM | 23.7 nM | 8 nM | 2.51 nM | 6.31 nM | 1.99 nM | – | –
Cc1cc(C)cc(Oc2c(Cn3cnnn3)c(C)[nH]c(=O)c2I)c1 | 10.3 nM | 3.9 nM | 3.8 nM | 5.9 nM | 4 nM | 0.4 nM | 17.4 nM | 1.4 nM | >100000 | 2 nM | 4.6 nM | 4.7 nM | 3.7 nM | 1.4 nM | 4 nM | 0.79 nM | 2.6 nM | –
CCc1c(C)[nH]c(=O)c(N(C)C)c1C(=O)c1cc(C)cc(C)c1 | 158 nM | 6.31 nM | 398 nM | 63.1 nM | 7.94 nM | 3.98 nM | 158 nM | 2.51 nM | 2512 | 6.31 nM | 12.6 nM | 39.8 nM | 12.6 nM | 10 nM | 6.31 nM | 3.98 nM | 631 nM | –
O=C1Nc2ccc(Cl)cc2[C@@](C#CC2CC2)(C(F)(F)F)O1 [EFAVIRENZ] | – | – | 25.1 nM | – | 6.3 nM | 251 nM | – | 5.01 nM | – | – | – | – | 10 nM | – | – | – | – | –
Cc1ccnc2c1NC(=O)c1cccnc1N2C1CC1 [NEVIRAPINE] | 100000 nM | 51 nM | 163 nM | 10000 nM | – | 44 nM | 100000 nM | 195 nM | – | – | – | – | – | – | – | – | 135 nM | –
CCc1c(C)[nH]c(=O)c(N(C)C)c1Cc1cc(C)cc(C)c1 | 251 nM | – | – | 100 nM | 15.8 nM | – | 794 nM | – | 12589 | 39.8 nM | – | – | 63.1 nM | 31.6 nM | 50.1 nM | 7.94 nM | – | –
Cc1cc(C)cc(Oc2c(CSCc3ccco3)c(C)[nH]c(=O)c2I)c1 | 31.6 nM | 1.25 nM | 125 nM | 5 nM | 6.31 nM | 1.25 nM | 5.01 nM | 1 nM | >79433 | 1.58 nM | 3.98 nM | 31.6 nM | 3.16 nM | 1 nM | 6.31 nM | 1.25 nM | 39.8 nM | –
Cc1cc(C)cc(Sc2c(Cn3ncnn3)c(C)[nH]c(=O)c2I)c1 | 31.6 nM | 2.6 nM | 50.1 nM | 10 nM | 3.3 nM | 0.3 nM | 32.9 nM | 0.8 nM | >158489 | 0.6 nM | 5 nM | 3.98 nM | 1 nM | 1.25 nM | 1.25 nM | 0.63 nM | 50.1 nM | –
CCc1c(C)[nH]c(=O)c(I)c1Oc1cc(C)cc(C)c1 | – | 3.98 nM | 398 nM | – | 6.31 nM | 1.99 nM | – | 1.99 nM | 9000 | 5.01 nM | 15.8 nM | – | – | – | 6.31 nM | – | 63.1 nM | Ratio IC50 [18]: 10; Ratio IC50 [19]: 10; Ratio IC50 [20]: 3
Cc1cc(C)cc(Sc2c(Cn3cnnn3)c(C)[nH]c(=O)c2I)c1 | 15.8 nM | 1.1 nM | 39.8 nM | 7.9 nM | 1.4 nM | 0.2 nM | 6.8 nM | 0.8 nM | >79433 | 0.5 nM | 1 nM | 1.25 nM | 0.9 nM | 0.31 nM | 0.79 nM | 1.25 nM | 31.6 nM | Ratio IC50 [21]: 1000
